Screening results (PubChem)
Compounds with a hit are over-represented: about 5.8% of the library has one in this group of screens.
Pf Dd2 growth: inhibitors of Plasmodium falciparum Dd2 growth; activity change, % at 10 µM; actives 2.3% (n = 94,000); P. falciparum Dd2 growth, SYBR Green, 72 h; hits give low values; AID 1159554; in the data active = activity change below about -80%; inconclusive = no clear call, values can overlap the other calls
T cruzi growth-1: blocks T. cruzi growth in NIH3T3 culture; T. cruzi beta-gal in NIH3T3, GalScreen luminescence, 90 h; inhibition, % at 8.34 µM; actives 5.9% (n = 77,000);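 active = mean inhibition above about 93%, with at least 55% of replicates each passing it, limit read from the data, passing the limit was not always enough; inconclusive = only one of those two conditions holds; inactive = neither condition holds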
GASC1 inh: blocks human GASC-1 (KDM4C) demethylase activity; AID 720574; actives 0.15% (n = 96,000); inhibition, % at 12.5 µM; GST-KDM4C 2-372, H3K9me3 peptide, LANCE TR-FRET;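 active = mean replicate inhibition above about 25%, with at least 55% of replicates also reaching it, limit read from the data, passing the limit was not always enough; inconclusive = only one of those two conditions met; inactive = neither condition met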
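Compound: one test concentration per compound; Material: GST-GASC-1 enzyme fragment 2-372; Amount: GASC-1 enzyme at 10 nM final in reaction; Also added: H3K9me3 peptide substrate, Fe(II), 2-oxoglutarate; Technique: LANCE TR-FRET; Times: 30 min demethylation and 1 h detection at room temperature.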
IDH1 mut inh: IDH1 R132H (human) inhibition | O75874 | IDH1 R132H reductase, diaphorase/resazurin fluorescence, 60 min | inhibition, % at 10 µM | actives 0.18% (n = 70,000) | AID 624101; in the data active = inhibition above about 34%; inconclusive = no clear call, values can overlap the other calls; inactive = below about 11%;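 also: 0% = DMSO and 100% = no enzyme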
Target sequence (O75874 whole entry R132H): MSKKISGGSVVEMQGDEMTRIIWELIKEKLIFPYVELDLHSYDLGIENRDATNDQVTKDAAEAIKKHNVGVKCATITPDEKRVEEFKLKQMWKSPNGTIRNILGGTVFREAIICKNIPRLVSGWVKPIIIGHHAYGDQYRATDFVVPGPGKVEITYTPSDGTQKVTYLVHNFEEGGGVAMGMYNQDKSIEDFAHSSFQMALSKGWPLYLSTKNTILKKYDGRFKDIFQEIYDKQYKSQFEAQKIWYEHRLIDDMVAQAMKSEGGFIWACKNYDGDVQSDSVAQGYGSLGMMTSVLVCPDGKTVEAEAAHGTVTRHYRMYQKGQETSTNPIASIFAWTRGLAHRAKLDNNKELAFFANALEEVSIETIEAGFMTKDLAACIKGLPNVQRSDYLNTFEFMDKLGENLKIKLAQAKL
T cruzi growth-2: blocks T. cruzi growth in NIH3T3 host cells. shares compounds with T cruzi growth-1. T. cruzi beta-gal in NIH3T3, GalScreen luminescence, 90 h. inhibition, % at 8.35 µM. actives 72% (n = 5,600);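 active = mean replicate inhibition above about 95% and at least 55% of replicates individually reaching it, limit read from the data; inconclusive = only one of the two criteria is met; inactive = neither criterion is met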
T cruzi growth-3: blocks T. cruzi growth in NIH3T3 host cells | shares compounds with T cruzi growth-1 | T. cruzi beta-gal in NIH3T3, GalScreen luminescence, 90 h | inhibition, % at 2.09 µM | actives 21% (n = 5,600) | AID 651740;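 active = mean inhibition above about 95%, with at least 55% of replicates also reaching it, limit read from the data; inconclusive = meets just one of the two conditions; inactive = meets neither condition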;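 also: plate controls were neutral control median for no effect and positive control median for full effect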
NIH3T3 tox: cytotoxicity in mouse NIH/3T3 fibroblasts; NIH/3T3 viability, CellTiter-Glo ATP luminescence, 90 h; AID 651742; cytotoxicity (signal decrease), % at 8.35 µM; shares compounds with T cruzi growth-1; actives 14% (n = 5,600);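 active = mean signal decrease across replicates above about 35% based on untreated-well scatter, with enough replicates individually passing, limit read from the data; inconclusive = no rule stated though some were filed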;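 also: 0% = median of neutral control wells and 100% = median of positive control wells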
3T3 cytotox 2: NIH/3T3 (mouse) viability loss. actives 56% (n = 5,600). shares compounds with T cruzi growth-1. NIH/3T3 viability, CellTiter-Glo ATP luminescence, 90 h. inhibition, % at 24.9 µM;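 active = mean loss of cell viability signal at or above a set limit, and enough replicates individually reaching it; inconclusive = meets only the mean limit or only the replicate share; inactive = meets neither condition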;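 also: 0% = median of neutral control wells and 100% = median of positive control wells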
* hit, by the source's call; ? = inconclusive; . = not tested or not shown.

SMILES	Pf Dd2 growth	T cruzi growth-1	GASC1 inh	IDH1 mut inh	T cruzi growth-2	T cruzi growth-3	NIH3T3 tox	3T3 cytotox 2
C[C@H](CO)N1C[C@H](C)[C@H](CN(C)S(=O)(=O)c2ccc(Cl)cc2)OCCCC[C@H](C)Oc2ccc(NC(=O)Nc3ccc4c(c3)OCO4)cc2C1=O	-69	104*	-1	.	103*	102*	-2	16
CN1C(=O)c2cc(NC(=O)C3CCC3)ccc2OC[C@H]2O[C@@H](CC(=O)NCC3CCCCC3)CC[C@@H]21	-8	.	1	.	.	.	.	.
COc1ccc(NC(=O)Nc2ccc3c(c2)CC(=O)N([C@H](C)CO)C[C@@H](C)[C@@H](CN(C)Cc2ccc(C(F)(F)F)cc2)O3)cc1	16	83	-1	.	.	.	.	.
COc1ccccc1CN1C[C@@H]2N[C@H](C1)C2c1ccc(-c2cccc(C#N)c2)cc1 (some centres not stated)	-24	.	-1	.	.	.	.	.
C[C@H](CO)N1C[C@H](C)[C@@H](CN(C)Cc2ccc(-c3ccccc3)cc2)OCc2cnnn2CCCC1=O	-21	?	2	.	51	11	17	51*
C[C@H]1CCCCO[C@@H](CN(C)Cc2ccc(C(F)(F)F)cc2)[C@@H](C)CN([C@@H](C)CO)C(=O)c2cc(NC(=O)Nc3ccc(C(F)(F)F)cc3)ccc2O1	-83*	?	3	.	?	113*	38*	0
O=C(NCc1ccncc1)[C@H]1[C@H](CO)[C@H]2Cn3c(ccc(-c4cccnc4)c3=O)[C@H]2N1C(=O)C1CC1	10	2	0	.	.	.	.	.
C[C@H](CO)N1C[C@H](C)[C@@H](CN(C)C)Oc2cc(C#Cc3ccccn3)ccc2S1(=O)=O	24	.	-1	-1	.	.	.	.
CCC(=O)N1C[C@H](C)[C@H](OC)CN(C)C(=O)c2cc(NC(=O)C3CC3)ccc2OC[C@@H]1C	-3	6	1	0	.	.	.	.
Cc1ccc(S(=O)(=O)N[C@@H]2CC[C@H](CCNC(=O)C3CCOCC3)O[C@H]2CO)cc1	12	41	0	0	.	.	.	.
CC(C)NC(=O)N(C)C[C@@H]1Oc2ccc(NS(=O)(=O)c3cccs3)cc2CC(=O)N([C@@H](C)CO)C[C@@H]1C	26	18	-1	3	.	.	.	.
COc1ccccc1S(=O)(=O)N1CC[C@@H]2[C@@H](CO)Nc3ccc(-c4ccccc4F)cc3[C@@H]21	2	?	-2	.	104*	86	24	41*
COc1cccc(C#Cc2ccc([C@@H]3[C@@H](CO)N4C(=O)CN(C(=O)Cc5ccccc5)C[C@H]34)cc2)c1	-4	.	-3	.	.	.	.	.
COc1ccc(S(=O)(=O)N(C)C[C@@H]2Oc3cc(C4=CCCC4)ccc3S(=O)(=O)N([C@@H](C)CO)C[C@@H]2C)cc1	-61	109*	1	-1	104*	88	27	39*
CO[C@@H]1CN(C)C(=O)c2ccc(NC(=O)C3CCC3)cc2OC[C@@H](C)N(Cc2ccccn2)C[C@@H]1C	-27	4	5	0	.	.	.	.
C[C@@H]1CN([C@H](C)CO)C(=O)c2ccccc2-c2ccccc2CO[C@@H]1CN(C)S(=O)(=O)c1ccc(C(F)(F)F)cc1	-4	83	-2	.	.	.	.	.
COCC(=O)N1[C@@H](C#N)[C@@H](c2ccccc2-c2ccccc2)[C@@H]1CO	-21	.	3	.	.	.	.	.
CO[C@H]1CN(C)C(=O)c2cc(NC(=O)NC3CCCCC3)ccc2OC[C@@H](C)NC[C@H]1C	.	32	-1	0	.	.	.	.
Cc1ccccc1S(=O)(=O)N1CCCCN2[C@@H](CO)[C@H](c3ccc(-c4cccc(F)c4)cc3)[C@@H]2C1	-9	106*	0	.	88	103*	56*	103*
Cc1ccc(S(=O)(=O)N[C@H]2C=C[C@H](CC(=O)N3CCC(Cc4ccccc4)CC3)O[C@H]2CO)cc1	-19	125*	-1	0	103*	-4	-1	8
C[C@H]1CN([C@@H](C)CO)S(=O)(=O)c2ccc(C#Cc3ccc(F)cc3)cc2O[C@H]1CN(C)S(C)(=O)=O	-36	118*	1	-2	105*	59	20	2
CC(C)CC#Cc1ccc2c(c1)O[C@@H](CN(C)C(=O)c1ccccc1F)[C@@H](C)CN([C@@H](C)CO)S2(=O)=O	-70	?	-2	-7	96*	95	18	106*
CC(C)C#Cc1ccc2c(c1)O[C@H](CN(C)CC1CC1)[C@H](C)CN([C@@H](C)CO)S2(=O)=O	-38	51	0	0	.	.	.	.
C[C@@H]1CN([C@@H](C)CO)S(=O)(=O)c2ccc(C#CC3CC3)cc2O[C@@H]1CN(C)C(=O)Nc1cc(F)ccc1F	-14	103*	-3	.	114*	79	29	28*
CCCNC(=O)N1[C@H](CN(C)C(C)=O)[C@H](c2ccc(C3=CCCC3)cc2)[C@@H]1CO	6	?	3	.	-4	0	2	3
SMILES	Pf Dd2 growth	T cruzi growth-1	GASC1 inh	IDH1 mut inh	T cruzi growth-2	T cruzi growth-3	NIH3T3 tox	3T3 cytotox 2
COc1ccc(S(=O)(=O)N2C[C@@H](O)COC[C@@H]3O[C@H](CC(=O)N[C@H]4CCN(Cc5ccccc5)C4)CC[C@H]32)cc1	.	6	-3	.	.	.	.	.
C[C@@H]1CN([C@@H](C)CO)S(=O)(=O)c2ccc(/C=C/c3ccccc3)cc2O[C@@H]1CN(C)Cc1ccccc1	-7	100*	-1	0	97*	110*	17	81*
C[C@@H]1CCCCO[C@@H](CN(C)C(=O)NC2CCCCC2)[C@@H](C)CN([C@@H](C)CO)C(=O)c2cc(NS(=O)(=O)c3ccc(Cl)cc3)ccc2O1	-26	99*	0	-1	103*	11	3	-17
C[C@@H]1CN([C@@H](C)CO)C(=O)c2cccc(NC(=O)Nc3ccc4c(c3)OCO4)c2O[C@H]1CN(C)Cc1ccccc1	-13	68	1	.	.	.	.	.
C[C@H]1CN([C@@H](C)CO)S(=O)(=O)c2ccc(-c3ccc(C#N)cc3)cc2O[C@H]1CN(C)C(=O)Nc1cc(F)ccc1F	-74	122*	0	6	102*	67	30	84*
N#Cc1cccc(-c2ccc(C3[C@@H]4CN(S(=O)(=O)Cc5ccccc5)C[C@H]3N4)cc2)c1 (some centres not stated)	-27	.	-2	.	.	.	.	.
COc1ccc(CN(C)C[C@@H]2OCCCC[C@H](C)Oc3ccc(NC(=O)C4CCCCC4)cc3C(=O)N([C@@H](C)CO)C[C@H]2C)cc1	-69	80	-1	1	.	.	.	.
COCC#Cc1ccc2c(c1)O[C@H](CN(C)CC1CCCC1)[C@@H](C)CN([C@H](C)CO)S2(=O)=O	-58	?	-1	0	99*	53	23	50*
CC(C)CC#Cc1ccc2c(c1)O[C@H](CN(C)CC1CCOCC1)[C@@H](C)CN([C@H](C)CO)S2(=O)=O	-59	120	0	-3	.	.	.	.
